Screening data (PubChem BioAssay)
PolyA inh – yeast polyadenylation inhibition | S. cerevisiae SKY197-pL101 polyadenylation reporter, beta-gal luminescence; efflux-impaired pdr1/pdr3 knockout yeast; score 100 = 6 SD above DMSO | activity score, % at 12 µM | actives 0.02% (n = 300,000) | AID 1875;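 active means lowest replicate activity score at least 50, where 100 means six control SD above control mean; inconclusive means lowest score under 50 but half or more replicates reach 50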;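 further: yeast exposed to compound for 9 h at 30 °C; higher score means more reporter readthrough which indicates perturbed polyadenylation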
Arr AP2 block – inhibitors of human beta-arrestin and AP2 interaction. FITC-arrestin peptide / GST-AP2 beads, flow cytometry; AP2 beta2 appendage carries R879A mutation. inhibition, % at 10 µM. actives 0.31% (n = 340,000);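 active means inhibition above a set limit, near 3 SD of compounds lacking own fluorescence, cut at about 54% in these data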
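Test system: GST-tagged AP2 beta2-adaptin appendage (R879A) on 4 µm glutathione beads; also added: fluorescein-tagged arrestin peptide at 50 nM final; timing: 12 min plus 1 h, RT; signal: flow cytometry, FL1 (488/535 nm); read-out: percent drop in bead-associated FITC signal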
NLRP3 yeast inh – inhibitors of NALP3 inflammasome in yeast. Yeast reconstituted NLRP3/ASC/caspase-1, beta-gal luminescence, 24 h. inhibition, % at 10 µM. actives 0.39% (n = 330,000);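 active means inhibition of 50% or more; inactive means inhibition below 50%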
DSG3 Ab inh – blocks pemphigus antibody binding to human desmoglein-3 | P32926 | DSG3-coupled beads, scFv-anti-DSG3-GFP binding, flow cytometry; active compounds read low | binding (percent of control), % at 10 µM | actives 0.48% (n = 310,000);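 active means binding more than 3 SD below its plate's average and above zero; inconclusive means below that plate limit but binding exactly zero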;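 further: hits lower antibody fragment binding to DSG3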
ALR H2O2 inh – blocks human ALR sulfhydryl oxidase activity | P55789 | purified ALR, DTT oxidation, H2O2 HRP-luminol luminescence | inhibition, % (concentration not given with the values) | actives 3.8% (n = 290,000);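 active means mean replicate inhibition above about 79%, with every replicate also reaching it, limit read from the data; inconclusive means only one of the two criteria met; inactive means mean below limit and not every replicate reaching it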
Target sequence (P55789 whole entry, looked up): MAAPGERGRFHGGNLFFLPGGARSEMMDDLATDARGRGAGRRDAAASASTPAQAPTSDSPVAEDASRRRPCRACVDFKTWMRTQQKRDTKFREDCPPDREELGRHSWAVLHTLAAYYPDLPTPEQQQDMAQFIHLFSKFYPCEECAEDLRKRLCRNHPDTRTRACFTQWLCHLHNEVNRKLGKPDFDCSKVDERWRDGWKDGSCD
NALP1 inh – NALP1 inhibition. actives 0.61% (n = 280,000). inhibition, % at 10 µM. S. cerevisiae NALP1/ASC/caspase-1 growth, X-gal OD620, 72 h; in the data active means inhibition mostly above about 24%, no sharp cut-off; inactive means mostly below about 32%
Of the large screens only hits and unclear results are named; the others gave an inactive call. The list is not random: actives were taken first. Their share in the collection is about 4.6%.

Cc1cccc(-c2nc(CS(=O)CC(=O)N3CC(C)CC(C)C3)c(C)o2)c1 (stereo not given)	ALR H2O2 inh 96
O=C(Cn1nnc(-c2ccccc2)n1)OCc1csc(-c2ccccc2)n1	ALR H2O2 inh 99
Cc1cc(C(=O)CSc2nnnn2-c2ccc(O)cc2)c(C)n1C	ALR H2O2 inh 88.9
Cc1ccc(C)c(OCCC(=O)OCc2csc(CC(=O)Nc3ccccc3C)n2)c1	none (no result: PolyA inh, ALR H2O2 inh, NALP1 inh)
CCc1ccc(C(=O)NNc2ccc(F)cc2)cc1	none (no result: DSG3 Ab inh)
COc1ccc(N2C(=O)CC(Sc3n[nH]c(-c4ccccc4)n3)C2=O)cc1 (stereo not given)	ALR H2O2 inh 98.7
Cc1cc(C)cc(OCC(=O)NCCc2nc3ccccc3[nH]2)c1	none (no result: DSG3 Ab inh)
CC1CCCC(C)N1C(=O)COC(=O)COc1ccc(C#N)cc1 (stereo not given)	none (no result: PolyA inh, ALR H2O2 inh, NALP1 inh)
COc1ccc(/C=C/c2cc(=O)c3cc(Cl)ccc3o2)cc1	ALR H2O2 inh 97
CCOc1cc(/C=C2/NC(=O)N(CC(=O)Nc3cccc(C)c3)C2=O)ccc1O	none
Cc1ccc(C2CN=NC23CCc2ccccc2C3=O)cc1 (stereo not given)	NALP1 inh 37
COc1ccc(NC(=O)CSCC(=O)N2CCCc3ccccc32)cc1	ALR H2O2 inh 89.9 (no result: NALP1 inh)
O=C(CSc1ncc(-c2ccccc2)[nH]1)Nc1cccc(O)c1	ALR H2O2 inh 99.0
CC(C)(C)OC(=O)C[C@@H]1C/C=C\C[C@H](CC(=O)N(CCO)Cc2ccccc2)C(=O)NCCOC1=O	none (no result: PolyA inh, ALR H2O2 inh, NALP1 inh)
COC(=O)Sc1nnc(-c2ccc(Br)cc2)o1	ALR H2O2 inh 98 (no result: Arr AP2 block, DSG3 Ab inh)
O=C1CSC(c2ccccn2)N1c1ccc(Br)cc1 (stereo not given)	none
Cn1c(=O)c2[nH]c(Cc3cccc4ccccc34)nc2n(C)c1=O	none (no result: PolyA inh, NLRP3 yeast inh, ALR H2O2 inh, NALP1 inh)
NC(=O)c1ccc(-n2nnnc2SCC(=O)c2ccc(O)c(O)c2)cc1	ALR H2O2 inh 96.5
COc1cc2c(cc1OC)C(=O)C(Br)CC2 (stereo not given)	none (no result: PolyA inh, Arr AP2 block, NLRP3 yeast inh, ALR H2O2 inh, NALP1 inh)
COc1cc(/C=N/N=C2/SCC(=O)N2c2ccc(O)cc2)ccc1O	none
CCN(CC)C(=O)Cn1cc([N+](=O)[O-])cc1[N+](=O)[O-]	none (no result: PolyA inh, NLRP3 yeast inh, ALR H2O2 inh, NALP1 inh)
Cn1cnc(C(=O)NCc2ccccc2)c1C(=O)NCc1ccccc1	DSG3 Ab inh 70 (no result: PolyA inh, NALP1 inh)
COc1ccc(-n2nnnc2SCC(=O)c2ccc(O)c(O)c2)cc1	none (no result: ALR H2O2 inh)
Cc1cc2c(s1)Nc1ccccc1N=C2N1CCN(C)CC1	ALR H2O2 inh 94 (no result: DSG3 Ab inh)
CCOc1cc(CNCC(C)C)cc(Cl)c1OCc1ccccc1	NALP1 inh 36 (no result: ALR H2O2 inh)
Cc1c(CCC(=O)NCCC(=O)O)c(=O)oc2c(C)c3oc4c(c3cc12)CCCC4	ALR H2O2 inh 98
CCOC(=O)N=Nc1c(O)n(CC(=O)OC)c2ccccc12	none
COc1ccc(N2CCN(C(CNC(=O)c3ccc4c(c3)OCO4)c3ccco3)CC2)cc1 (stereo not given)	none
O=C(CCCn1c(=O)oc2ccccc21)Nc1ccccc1	none (no result: PolyA inh, ALR H2O2 inh, NALP1 inh)
COc1cc(/C=N/NC(=O)C(=O)N2CCCC2)ccc1O	none (no result: ALR H2O2 inh, NALP1 inh)
O=C(Cn1nc(C(=O)O)c2ccccc2c1=O)Nc1ccc(Cl)c(S(=O)(=O)N2CCOCC2)c1	DSG3 Ab inh 69 (no result: PolyA inh, NALP1 inh)
COc1ccccc1CNC(=O)COC(=O)c1cnc(C)cn1	none (no result: PolyA inh, Arr AP2 block, NLRP3 yeast inh, ALR H2O2 inh, NALP1 inh)
CC(=O)CSc1nc2ccccc2s1	ALR H2O2 inh 98
Oc1ccc(N=Nc2ccccc2)cc1	ALR H2O2 inh 99
CS(=O)(=O)c1nc(-c2ccco2)cc(C(F)(F)F)n1	ALR H2O2 inh inconclusive, NALP1 inh 61 (no result: Arr AP2 block, DSG3 Ab inh)
COc1ccc2nc(-c3ccccc3)nc(SCC(=O)NCC3CCCO3)c2c1 (stereo not given)	none
CCOC(=O)c1ccc2ncc(C(=O)OCC)c(NCc3ccco3)c2c1	DSG3 Ab inh 47 (no result: ALR H2O2 inh)
COc1cc(C(=O)OCC(=O)N2CCOCC2)c([N+](=O)[O-])cc1OC	none (no result: DSG3 Ab inh)
CN(C)CCNC(=O)C(=O)NCC(c1ccc2c(c1)OCO2)N1CCN(c2ccc(F)cc2)CC1 (stereo not given)	ALR H2O2 inh 99 (no result: DSG3 Ab inh)
CC(C)CC(=O)Nc1ccc(Nc2ccccc2)cc1	ALR H2O2 inh 99
CCOC(=O)c1c(NC(=O)COC(=O)c2ccc(Cl)nc2)sc(C)c1C	none (no result: PolyA inh, Arr AP2 block, NLRP3 yeast inh, ALR H2O2 inh, NALP1 inh)
CCC(C)C1Nc2ccc(C(=O)NCCc3ccc(OC)c(OC)c3)cc2NC1=O (stereo not given)	none
Cc1c(CCC(=O)N[C@@H](C)C(=O)O)c(=O)oc2c(C)c3oc4c(c3cc12)CCCC4	ALR H2O2 inh 97
